Data taken from article PMC5976253 (Journal of medicinal chemistry, 2018).
Entries after “also recorded” stand apart in the source; their conditions may differ.

What was measured:
rat UT-B = biological target: T1, rat UT-B (Rattus norvegicus, UniProt P97689); experiment: UT-B inhibition, erythrocyte lysis assay; type: cell-based
T1 sequence (P97689 1-384): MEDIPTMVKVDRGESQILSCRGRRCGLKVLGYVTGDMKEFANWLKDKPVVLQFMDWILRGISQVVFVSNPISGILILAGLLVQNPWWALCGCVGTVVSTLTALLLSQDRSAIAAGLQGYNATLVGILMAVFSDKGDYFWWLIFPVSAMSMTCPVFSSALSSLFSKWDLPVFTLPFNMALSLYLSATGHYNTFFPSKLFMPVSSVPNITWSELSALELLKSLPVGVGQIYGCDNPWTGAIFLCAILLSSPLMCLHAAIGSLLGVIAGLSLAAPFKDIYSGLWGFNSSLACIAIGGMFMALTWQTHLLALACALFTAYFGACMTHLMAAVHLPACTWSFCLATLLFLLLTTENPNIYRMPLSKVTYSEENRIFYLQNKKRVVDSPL
Summary of the method: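 Rat whole blood was diluted to ~1.5% hematocrit in PBS with 1.25 M acetamide and 5 mM glucose, then incubated 15 min with test compound. Suspension was added rapidly to wells and mixed vigorously, and lysis was read as absorbance at 710 nm. Controls were isosmolar buffer (nonlysed) and 0.7 mM phloretin (lysed), with % lysis normalized between them; mean ± SEM, n = 3.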

rat UT-A1 = biological target: T2, rat UT-A1 (Rattus norvegicus, UniProt Q62668); type: cell-based
T2 sequence (Q62668 1-929): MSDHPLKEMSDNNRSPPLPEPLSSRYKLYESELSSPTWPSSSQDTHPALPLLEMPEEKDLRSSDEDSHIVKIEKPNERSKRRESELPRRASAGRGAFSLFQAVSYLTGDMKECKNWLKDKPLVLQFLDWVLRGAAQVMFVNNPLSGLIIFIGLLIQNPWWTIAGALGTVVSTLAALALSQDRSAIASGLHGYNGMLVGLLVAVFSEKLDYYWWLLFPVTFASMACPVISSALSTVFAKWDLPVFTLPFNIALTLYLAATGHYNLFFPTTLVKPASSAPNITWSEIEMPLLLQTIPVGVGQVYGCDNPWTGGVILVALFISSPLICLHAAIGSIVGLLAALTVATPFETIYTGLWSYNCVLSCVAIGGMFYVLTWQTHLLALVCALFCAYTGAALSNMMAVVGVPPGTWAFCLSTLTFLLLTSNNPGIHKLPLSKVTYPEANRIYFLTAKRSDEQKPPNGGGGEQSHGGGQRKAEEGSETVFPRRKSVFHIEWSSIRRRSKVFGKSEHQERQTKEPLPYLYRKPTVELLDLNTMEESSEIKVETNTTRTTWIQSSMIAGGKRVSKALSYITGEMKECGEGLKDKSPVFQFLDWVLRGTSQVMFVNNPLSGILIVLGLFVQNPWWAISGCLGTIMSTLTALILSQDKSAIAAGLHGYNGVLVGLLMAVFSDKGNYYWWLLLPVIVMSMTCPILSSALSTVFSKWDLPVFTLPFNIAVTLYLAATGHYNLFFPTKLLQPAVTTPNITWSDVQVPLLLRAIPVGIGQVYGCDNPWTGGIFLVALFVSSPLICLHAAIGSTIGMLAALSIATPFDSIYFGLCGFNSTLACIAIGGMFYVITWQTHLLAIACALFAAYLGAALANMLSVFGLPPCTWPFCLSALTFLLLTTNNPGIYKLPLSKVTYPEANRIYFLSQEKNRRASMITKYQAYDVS
Summary of the method: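 MDCK cells co-expressing rat UT-A1, AQP1 and YFP were used, selecting a clone with bright YFP and relatively low AQP1. Urea transport was read by plate-reader fluorescence, referenced to DMSO (0%) and phloretin (100%). Concentration–inhibition data are mean ± SEM, n = 3. For reversibility, cells were preincubated with 0.5 µM compound and PBS-washed before assay. For kinetics, 0.5 µM was added at varied times before assay. Urea gradients were 200, 400 and 800 mM.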

rats = experiment: Diuretic studies in rats; type: in vivo; conditions: rat, 4 mg/kg intravenous, compared with pretreatment
Summary of the method: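 Male Wistar rats (250–300 g), acclimated individually in metabolic cages for 3 days (6 h/day), with food and water ad libitum. Spontaneously voided urine was collected for 3 h. Test compound or vehicle was then given IV via catheter at 4 mg/kg in saline with 20% dimethylacetamide and 1.28 mg/mL NaOH, and urine was collected for a further 3 h. Read-outs were volume and freezing-point osmolality; mean ± SEM, n = 4; paired t-test versus −3 to 0 h.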

Rat pharmacokinetics = type: in vivo; conditions: 4 mg/kg intravenous
Summary of the method: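 Tail-vein blood was taken at 15, 30, 60, 120 and 180 min, serum separated, and urine collected in metabolic cages for 3 h; samples were stored at −20 °C. LC/MS (ESI positive) quantified compound against standards spiked into control rat urine and plasma.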

| Structure (SMILES) | UT-B inhibition (in words) (rat UT-B) | UT-A1 inhibition (in words) (rat UT-A1) | further results |
| --- | --- | --- | --- |
| CC(=O)Nc1ccc(-c2noc(C3CCCN(C(=O)c4ccccc4F)C3)n2)cc1 (stereo not shown) [compound 1] | little UT-B inhibition |  |  |
| CCCc1nnc2c(Oc3ccc(NS(=O)(=O)c4cc(Cl)ccc4OC)cc3)nc3cc(F)c(F)cc3n12 [8bl] |  |  | 3 h urine volume (rats): marked diuresis; also recorded: significantly increased; urine osmolality (rats): reduced urinary osmolality; serum concentration (Rat pharmacokinetics; for 3 h): greater than 2 µM; urine concentration (Rat pharmacokinetics; urine collected for 3 h): 6 to 8 µM |
| CCCc1nnc2c(Oc3ccc(NS(=O)(=O)c4cc(Cl)ccc4OC)cc3)nc3ccccc3n12 [8ay] |  |  | Reversibility of UT-A1 inhibition (rat UT-A1; 0.5 µM for 15 min followed by washing): fully reversed; half-time for UT-A1 inhibition (rat UT-A1; after addition of 0.5 µM compound): ~ 2 min; IC50 for UT-A1 at different urea concentration gradients (inhibition mechanism) (rat UT-A1; urea 200, 400 and 800 mM): similar |
| O=C(Nc1ccon1)c1cc(-c2ccccc2)nc2ccccc12 [compound 3] | little UT-B inhibition |  |  |
| COC(=O)c1sc2nc3c(cc2c1N)CN(Cc1ccccc1)CC3 [compound 4] |  | low potency |  |
| COc1ccc(-c2cccc(-c3ccn(Cc4csc(C)n4)n3)c2)nn1 [compound 2] | little UT-B inhibition |  |  |

Further lines, with some results ahead:

| UT-B inhibition (in words) (rat UT-B) | UT-A1 inhibition (in words) (rat UT-A1) | Structure (SMILES) | further results |
| --- | --- | --- | --- |
|  | inactive | COc1ccc(Cl)cc1S(=O)(=O)Nc1ccc(Oc2nc3ccccc3n3c(C)nnc23)cc1 [8an] |  |
|  | inactive | COc1ccc(Cl)cc1S(=O)(=O)Nc1ccc(Oc2nc3cc(Cl)c(Cl)cc3n3cnnc23)cc1 [8bi] |  |
|  | inactive | COc1ccc(Cl)c(S(=O)(=O)Nc2ccc(Nc3nc4ccccc4n4cnnc34)cc2)c1 [8am] |  |
| modest activity |  | COc1ccc(Cl)cc1S(=O)(=O)Nc1ccc(Oc2nc3ccccc3n3cnnc23)cc1 [8aa, N-(4-([1,2,4]Triazolo[4,3-a]quinoxalin-4-yloxy)-phenyl)-5-chloro-2-methoxybenzenesulfonamide] |  |
|  | inactive | COc1ccc(Cl)c(S(=O)(=O)Nc2ccc(Oc3nc4ccccc4n4cnnc34)cc2)c1 [8ag] |  |
